Test results: ChEMBL document CHEMBL2396632 (Bioorg Med Chem Lett, 2013)
Active and inactive are the calls of the source. The rule behind the calls is not given here.

What was measured:
[1] = Vasoconstriction of human coronary artery; format: functional, tissue-based
Rattus norvegicus [2] = test: Toxicity in Sprague-Dawley rat assessed as nasal irritation at 75 mg/mL administered intranasally for 7 days; format: organism-based; details: in vivo, inhaled_or_intranasal, 168 h
Summary of the method: (§1)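 Seven-day rat intranasal irritancy study. Dosing at 75 or 175 mg/mL, 12.5 µL/nostril in succinate buffer, giving total doses of 1.875 mg and 4.375 mg. Nasal cavity and respiratory epithelium were examined histologically.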

Rattus norvegicus [3] = test: Toxicity in Sprague-Dawley rat assessed as nasal irritation at 175 mg/mL administered intranasally for 7 days; format: organism-based; details: in vivo, inhaled_or_intranasal, 168 h; summary of the method: as §1
[4] = biological target: T1, Calcitonin gene-related peptide type 1 receptor (Homo sapiens, UniProt O60894+Q16602); test: Antagonist activity at human CGRP receptor
T1 sequence (Q16602 whole entry, one chain of several): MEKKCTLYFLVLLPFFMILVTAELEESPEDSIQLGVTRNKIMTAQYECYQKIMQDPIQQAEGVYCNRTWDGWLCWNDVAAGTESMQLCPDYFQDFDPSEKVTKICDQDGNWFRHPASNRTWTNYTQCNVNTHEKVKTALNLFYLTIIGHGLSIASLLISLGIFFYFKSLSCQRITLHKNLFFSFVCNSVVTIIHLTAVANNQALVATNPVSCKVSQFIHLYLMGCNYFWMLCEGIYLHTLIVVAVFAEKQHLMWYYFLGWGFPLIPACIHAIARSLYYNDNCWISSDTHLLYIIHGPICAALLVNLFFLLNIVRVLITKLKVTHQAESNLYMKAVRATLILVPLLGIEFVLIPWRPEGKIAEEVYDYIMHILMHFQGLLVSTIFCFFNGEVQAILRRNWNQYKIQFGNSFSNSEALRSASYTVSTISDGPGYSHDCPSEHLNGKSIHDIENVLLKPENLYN

[5] = Aqueous solubility of the compound; format: physicochemical; details: buffer
Summary of the method: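 Aqueous solubility of crystalline material, determined at pH 8.5 and at lower pH.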

[6] = Permeability of the compound by PAMPA; format: ADME
[7] = Reversal of CGRP-induced dilation of human intracranial arterial rings; format: functional
Summary of the method: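 Ex vivo reversal protocol: vessels fully dilated with CGRP, then cumulative addition of antagonist in a 3-point concentration-response. EC50 (concentration giving 50% reversal) estimated by best fit, n = 4 vessels per compound.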

[8] = Oral bioavailability in mouse; format: ADME, organism-based; details: in vivo
Cytochrome P450 3A4 [9] = biological target: T2, Cytochrome P450 3A4 (Homo sapiens, UniProt P08684); test: Inhibition of CYP3A4 (unknown origin) expressed in baculovirus-infected insect cell microsomes assessed as benzoylresorufin conversion to resorufin metabolites after 45 mins by fluorescence assay; format: ADME, Microsome
T2 sequence (P08684 whole entry): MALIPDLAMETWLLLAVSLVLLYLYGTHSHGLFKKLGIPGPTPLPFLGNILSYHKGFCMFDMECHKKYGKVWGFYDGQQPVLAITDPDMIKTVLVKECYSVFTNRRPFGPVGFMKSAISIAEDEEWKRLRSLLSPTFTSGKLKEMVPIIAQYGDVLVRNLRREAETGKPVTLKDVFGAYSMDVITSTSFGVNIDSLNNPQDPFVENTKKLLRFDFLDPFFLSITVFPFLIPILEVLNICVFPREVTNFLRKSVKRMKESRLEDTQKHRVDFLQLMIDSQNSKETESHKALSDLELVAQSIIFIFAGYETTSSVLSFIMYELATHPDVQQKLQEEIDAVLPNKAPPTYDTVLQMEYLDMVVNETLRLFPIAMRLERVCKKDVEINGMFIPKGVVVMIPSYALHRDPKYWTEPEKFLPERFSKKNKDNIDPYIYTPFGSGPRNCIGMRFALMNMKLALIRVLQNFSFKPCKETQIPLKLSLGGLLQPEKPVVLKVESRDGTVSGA

[10] = Chemical degradation in succinate buffer at 40 mg/mL after 3 months at pH 6
[11] = Plasma concentration in marmoset at 0.03 mg/kg, sc measured 15 to 105 mins post-dose; format: ADME, organism-based, Callithrix jacchus; parameters: dose 0.03 mg/kg, route subcutaneous; details: in vivo
Summary of the method: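 Total plasma levels were measured in anesthetized marmosets given the antagonist SC at 0 min, sampled over the 15–105 min post-dose period. The animals also received repeated IV hαCGRP (10 μg/kg) challenges for the facial blood flow model.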

Callithrix jacchus [12] = test: Inhibition of human alphaCGRP-induced increase in facial blood flow in marmoset at 0.03 mg/kg, sc administered 30 mins after human alphaCGRP-challenge measured 105 mins post-dose by laser Doppler flowmetric analysis relative to control; format: functional; details: route subcutaneous
Summary of the method: (§2)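 Anesthetized marmosets received four IV hαCGRP challenges (10 μg/kg) at 45 min intervals (-30, 15, 60, 105 min) to raise facial blood flow, monitored by laser Doppler. Antagonist given SC at 0 min. The first challenge is the pre-dose vehicle baseline, and inhibition at each post-dose challenge is expressed against it.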

[13] = Plasma concentration in intranasally dosed New Zealand White rabbit after 5 mins; format: ADME, organism-based, Oryctolagus cuniculus; details: inhaled or intranasal
Summary of the method: (§3)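 Intranasal dosing in rabbit with 10 to 100 mg/mL dosing solutions, then plasma sampling from 5 min to 24 h. Reported values are Cmax, Tmax, and absolute bioavailability for each dosing-solution concentration.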

Cytochrome P450 2D6 = Cytochrome P450 2D6 (Homo sapiens, UniProt P10635); test: Inhibition of CYP2D6 (unknown origin) expressed in baculovirus-infected insect cell microsomes assessed as 3-[2-(N,N-diethyl-N-methylamino)ethyl]-7-methoxy-4-methylcoumarin conversion to 3-[2-(N,N-diethylamino)ethyl]-7-hydroxy-4-methylcoumarin after 45 mins by fluorescence assay; format: ADME, Microsome
Chain of Cytochrome P450 2D6 (P10635 whole entry): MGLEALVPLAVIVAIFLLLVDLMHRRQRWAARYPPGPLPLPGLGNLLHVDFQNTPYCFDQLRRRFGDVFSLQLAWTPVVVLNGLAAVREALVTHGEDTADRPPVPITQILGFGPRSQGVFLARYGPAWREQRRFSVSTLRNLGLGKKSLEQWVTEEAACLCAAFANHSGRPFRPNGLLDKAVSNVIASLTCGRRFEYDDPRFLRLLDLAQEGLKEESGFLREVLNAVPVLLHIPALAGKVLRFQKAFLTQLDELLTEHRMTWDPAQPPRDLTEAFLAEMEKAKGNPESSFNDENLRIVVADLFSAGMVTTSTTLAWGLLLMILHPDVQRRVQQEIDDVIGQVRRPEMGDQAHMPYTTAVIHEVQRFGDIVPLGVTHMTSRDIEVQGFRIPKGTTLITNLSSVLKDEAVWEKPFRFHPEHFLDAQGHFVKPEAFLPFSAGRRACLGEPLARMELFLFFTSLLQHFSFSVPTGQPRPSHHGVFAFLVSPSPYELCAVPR

[14] = biological target: Calcitonin gene-related peptide type 1 receptor (Homo sapiens) (UniProt Q16602); test: Antagonist activity at CGRP receptor in human SK-N-MC cell membranes assessed as inhibition of CGRP-stimulated cAMP production; format: functional, cell-based
Chain of Calcitonin gene-related peptide type 1 receptor (Homo sapiens) (Q16602 whole entry): as the sequence (Q16602 whole entry, one chain of several) above

Rattus norvegicus [15] = test: Toxicity in Sprague-Dawley rat assessed as lesions in respiratory epithelium at => 75 mg/mL administered intranasally for 7 days; format: organism-based; details: in vivo, inhaled_or_intranasal, 168 h; summary of the method: as §1
Homo sapiens [16] = species: Homo sapiens; test: Selectivity ratio for human CGRP receptor over human calcitonin receptor
Cytochrome P450 2C9 = Cytochrome P450 2C9 (Homo sapiens, UniProt P11712); test: Inhibition of CYP2C9 (unknown origin) expressed in baculovirus-infected insect cell microsomes assessed as 7-methoxy-4-trifluoromethylcoumarin conversion to 7-hydroxy-4-trifluoromethylcoumarin after 45 mins by fluorescence assay; format: ADME, Microsome
Chain of Cytochrome P450 2C9 (P11712 whole entry): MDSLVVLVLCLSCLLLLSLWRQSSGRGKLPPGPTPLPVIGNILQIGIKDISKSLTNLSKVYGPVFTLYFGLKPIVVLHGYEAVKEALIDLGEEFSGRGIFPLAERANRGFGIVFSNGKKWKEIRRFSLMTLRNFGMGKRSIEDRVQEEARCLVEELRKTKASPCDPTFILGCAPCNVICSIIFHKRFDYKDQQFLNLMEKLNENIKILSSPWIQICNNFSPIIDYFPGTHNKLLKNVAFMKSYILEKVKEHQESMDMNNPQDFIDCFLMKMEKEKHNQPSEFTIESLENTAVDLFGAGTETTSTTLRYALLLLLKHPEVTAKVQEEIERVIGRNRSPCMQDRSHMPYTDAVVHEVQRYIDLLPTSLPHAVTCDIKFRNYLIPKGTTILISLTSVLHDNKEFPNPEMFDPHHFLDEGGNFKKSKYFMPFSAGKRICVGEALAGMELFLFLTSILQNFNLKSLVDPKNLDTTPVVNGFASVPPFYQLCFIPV

[17] = Vasoconstriction of human coronary artery up to 10 uM; format: functional, tissue-based
[18] = biological target: T1, Calcitonin gene-related peptide type 1 receptor; test: (§4) Displacement of [125I]-CGRP from CGRP receptor in human SK-N-MC cell membranes after 2 hrs by scintillation counting analysis
[19] = biological target: Calcitonin gene-related peptide type 1 receptor (Homo sapiens) (UniProt Q16602); test: as §4
Rattus norvegicus [20] = test: Toxicity in Sprague-Dawley rat assessed as inflammation of olfactory epithelium at 175 mg/mL administered intranasally for 7 days; format: organism-based; details: in vivo, inhaled_or_intranasal, 168 h; summary of the method: as §1
Rattus norvegicus [21] = test: Toxicity in Sprague-Dawley rat assessed as ulceration of olfactory epithelium at 175 mg/mL administered intranasally for 7 days; format: organism-based; details: in vivo, inhaled_or_intranasal, 168 h; summary of the method: as §1
hERG [22] = biological target: T3, hERG (Homo sapiens, UniProt Q12809); test: Inhibition of human ERG at 30 uM relative to control
T3 sequence (Q12809 whole entry): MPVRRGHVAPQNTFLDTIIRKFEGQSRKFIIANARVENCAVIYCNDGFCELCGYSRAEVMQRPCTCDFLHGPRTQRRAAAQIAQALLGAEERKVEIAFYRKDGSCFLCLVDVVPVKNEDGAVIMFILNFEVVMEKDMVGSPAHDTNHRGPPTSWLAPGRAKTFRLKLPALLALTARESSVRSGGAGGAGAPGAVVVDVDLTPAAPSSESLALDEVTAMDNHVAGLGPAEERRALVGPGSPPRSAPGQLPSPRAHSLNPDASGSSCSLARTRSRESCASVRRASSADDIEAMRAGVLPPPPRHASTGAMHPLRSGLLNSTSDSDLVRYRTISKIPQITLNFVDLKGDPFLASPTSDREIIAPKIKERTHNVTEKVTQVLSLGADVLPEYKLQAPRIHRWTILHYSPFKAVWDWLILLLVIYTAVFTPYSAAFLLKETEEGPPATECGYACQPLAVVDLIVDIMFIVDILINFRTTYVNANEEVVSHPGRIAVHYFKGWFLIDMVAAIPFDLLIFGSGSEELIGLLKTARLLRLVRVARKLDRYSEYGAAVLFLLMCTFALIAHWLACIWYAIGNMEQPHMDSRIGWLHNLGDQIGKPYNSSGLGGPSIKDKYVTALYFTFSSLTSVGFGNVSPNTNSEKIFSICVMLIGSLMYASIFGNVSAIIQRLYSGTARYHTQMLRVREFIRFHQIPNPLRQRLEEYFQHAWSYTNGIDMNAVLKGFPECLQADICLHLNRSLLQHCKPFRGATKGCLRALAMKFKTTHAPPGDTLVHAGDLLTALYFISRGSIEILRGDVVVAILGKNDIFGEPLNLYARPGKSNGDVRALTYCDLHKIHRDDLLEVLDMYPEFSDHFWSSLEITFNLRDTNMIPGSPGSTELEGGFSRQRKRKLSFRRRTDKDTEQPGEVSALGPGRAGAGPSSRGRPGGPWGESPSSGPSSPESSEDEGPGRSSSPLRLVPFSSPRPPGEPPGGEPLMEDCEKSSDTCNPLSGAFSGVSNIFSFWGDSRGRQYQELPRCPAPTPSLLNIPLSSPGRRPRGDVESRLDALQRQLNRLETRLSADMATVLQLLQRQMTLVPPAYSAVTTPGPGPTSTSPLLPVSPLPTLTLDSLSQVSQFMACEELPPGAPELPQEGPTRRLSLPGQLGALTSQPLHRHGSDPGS

[23] = Reversal of CGRP-induced dilation of human intracranial arterial rings assessed as rightward shift of concentration-response curve after 30 mins by Schild plot analysis; format: functional; details: 0.5 h
Rattus norvegicus [24] = test: Toxicity in Sprague-Dawley rat assessed as single cell necrosis of respiratory epithelium at 175 mg/mL administered intranasally for 7 days; format: organism-based; details: in vivo, inhaled_or_intranasal, 168 h; summary of the method: as §1
[25] = Oral bioavailability in intranasally dosed New Zealand White rabbit at 10 mg/mL; format: ADME, organism-based, Oryctolagus cuniculus; details: in vivo, other: intranasal; summary of the method: as §3
hERG [26] = biological target: T3, hERG; test: Inhibition of human ERG at 10 uM relative to control
[27] = Toxicity in sc dosed Sprague-Dawley rat after 10 days; format: organism-based; details: in vivo
Summary of the method: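 Rats were dosed subcutaneously once daily for 10 days at 0.3, 3, 10 and 30 mg/kg/day and assessed for tolerability and signs of systemic toxicity.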

[28] = Cmax in intranasally dosed New Zealand White rabbit; format: ADME, organism-based, Oryctolagus cuniculus; parameters: route nasal; details: in vivo, inhaled or intranasal; summary of the method: as §3
Cytochrome P450 3A4 [29] = biological target: T2, Cytochrome P450 3A4; test: Inhibition of CYP3A4 (unknown origin) expressed in baculovirus-infected insect cell microsomes assessed as 7-benzyloxy-4-trifluoromethylcoumarin conversion to 7-hydroxy-4-trifluoromethylcoumarin after 20 mins by fluorescence assay; format: ADME, Microsome
Rattus norvegicus [30] = test: Toxicity in Sprague-Dawley rat assessed as erosion of olfactory epithelium at 175 mg/mL administered intranasally for 7 days; format: organism-based; details: in vivo, inhaled_or_intranasal, 168 h; summary of the method: as §1
Homo sapiens [31] = species: Homo sapiens; test: Selectivity ratio for human CGRP receptor over adrenomedullin receptor-2 (unknown origin)
[32] = Permeability from basolateral to apical side of human Caco2 cells; format: ADME, cell-based; details: Caco-2, read-out: permeability
Homo sapiens [33] = species: Homo sapiens; test: Selectivity ratio for human CGRP receptor over amylin receptor-3 (unknown origin)
Rattus norvegicus [34] = test: Toxicity in Sprague-Dawley rat assessed as lesions in nasal olfactory epithelium at => 75 mg/mL administered intranasally for 7 days; format: organism-based; details: in vivo, inhaled_or_intranasal, 168 h; summary of the method: as §1
[35] = Oral bioavailability in cynomolgus monkey; format: ADME, organism-based, Macaca fascicularis; details: in vivo
Homo sapiens [36] = species: Homo sapiens; test: Selectivity ratio for human CGRP receptor over adrenomedullin receptor-1 (unknown origin)
Cytochrome P450 2C19 = Cytochrome P450 2C19 (Homo sapiens, UniProt P33261); test: Inhibition of CYP2C19 (unknown origin) expressed in baculovirus-infected insect cell microsomes assessed as 3-cyano-7-ethoxycoumarin conversion to 7-hydroxy-3-cyanocoumarin after 45 mins by fluorescence assay; format: ADME, Microsome
Chain of Cytochrome P450 2C19 (P33261 whole entry): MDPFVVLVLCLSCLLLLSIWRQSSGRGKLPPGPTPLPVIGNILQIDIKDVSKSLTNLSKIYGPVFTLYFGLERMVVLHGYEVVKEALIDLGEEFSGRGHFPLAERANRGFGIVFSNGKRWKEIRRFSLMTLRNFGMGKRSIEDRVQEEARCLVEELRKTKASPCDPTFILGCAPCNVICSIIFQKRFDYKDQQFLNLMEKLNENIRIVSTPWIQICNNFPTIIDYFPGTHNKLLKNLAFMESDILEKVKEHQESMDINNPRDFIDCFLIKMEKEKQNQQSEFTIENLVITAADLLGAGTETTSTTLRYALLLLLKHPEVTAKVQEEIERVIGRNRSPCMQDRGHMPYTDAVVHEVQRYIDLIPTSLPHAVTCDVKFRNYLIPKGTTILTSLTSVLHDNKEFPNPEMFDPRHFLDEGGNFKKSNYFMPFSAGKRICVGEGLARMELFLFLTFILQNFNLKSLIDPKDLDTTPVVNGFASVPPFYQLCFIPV

Cytochrome P450 1A2 = biological target: T4, Cytochrome P450 1A2 (Homo sapiens, UniProt P05177); test: Inhibition of CYP1A2 (unknown origin) expressed in baculovirus-infected insect cell microsomes assessed as 3-cyano-7-ethoxycoumarin conversion to 7-hydroxy-3-cyanocoumarin after 45 mins by fluorescence assay; format: ADME, Microsome
T4 sequence (P05177 whole entry): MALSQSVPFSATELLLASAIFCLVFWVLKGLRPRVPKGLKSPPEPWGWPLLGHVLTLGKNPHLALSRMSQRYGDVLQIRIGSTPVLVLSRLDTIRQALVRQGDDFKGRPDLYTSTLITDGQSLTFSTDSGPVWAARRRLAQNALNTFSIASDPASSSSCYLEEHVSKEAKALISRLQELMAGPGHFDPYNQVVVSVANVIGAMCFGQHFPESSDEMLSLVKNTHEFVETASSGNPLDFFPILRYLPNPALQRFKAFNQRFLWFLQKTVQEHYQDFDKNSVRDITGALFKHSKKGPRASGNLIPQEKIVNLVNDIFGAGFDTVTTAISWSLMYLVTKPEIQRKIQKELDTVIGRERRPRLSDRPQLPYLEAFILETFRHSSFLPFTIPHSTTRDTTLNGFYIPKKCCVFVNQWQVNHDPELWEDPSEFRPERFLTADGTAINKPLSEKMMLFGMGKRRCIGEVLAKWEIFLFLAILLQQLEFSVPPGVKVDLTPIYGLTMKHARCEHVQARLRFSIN

[37] = Permeability from apical to basolateral side of human Caco2 cells; format: ADME, cell-based; details: Caco-2, read-out: permeability
[38] = Oral bioavailability in intranasally dosed New Zealand White rabbit at 100 mg/mL; format: ADME, organism-based, Oryctolagus cuniculus; details: in vivo, other: intranasal; summary of the method: as §3
Rattus norvegicus [39] = test: Toxicity in Sprague-Dawley rat assessed as neutrophilic inflammation of respiratory epithelium at 175 mg/mL administered intranasally for 7 days; format: organism-based; details: in vivo, inhaled_or_intranasal, 168 h; summary of the method: as §1
[40] = Fraction unbound in human plasma; format: ADME, cell-free
Homo sapiens [41] = species: Homo sapiens; test: Selectivity ratio for human CGRP receptor over amylin receptor-1 (unknown origin)
Callithrix jacchus [42] = test: Inhibition of human alphaCGRP-induced increase in facial blood flow in marmoset at 0.03 mg/kg, sc administered 30 mins after human alphaCGRP-challenge measured 15 mins post-dose by laser Doppler flowmetric analysis relative to control; format: functional; details: route subcutaneous; summary of the method: as §2
[43] = Tmax in intranasally dosed New Zealand White rabbit; format: ADME, organism-based, Oryctolagus cuniculus; details: in vivo, inhaled or intranasal; summary of the method: as §3
Callithrix jacchus [44] = test: Inhibition of human alphaCGRP-induced increase in facial blood flow in marmoset at 0.03 mg/kg, sc administered 30 mins after human alphaCGRP-challenge measured 60 mins post-dose by laser Doppler flowmetric analysis relative to control; format: functional; details: route subcutaneous; summary of the method: as §2
[45] = Subcutaneous bioavailability in sc dosed Sprague-Dawley rat; details: in vivo

SMILES: CNS(=O)(=O)Cc1ccc2[nH]cc(CCN(C)C)c2c1
- Activity [1]: Dose-dependent effect
- EC50 [1]: 280 nM

SMILES: Cc1cc(C[C@@H](NC(=O)N2CCC(N3Cc4cccc(F)c4NC3=O)CC2)C(=O)N2CCC(N3CCCCC3)CC2)cc2cn[nH]c12
- Activity (Rattus norvegicus [2]): Toxic
- Activity (Rattus norvegicus [3]): Toxic

SMILES: O=C(CN1C(=O)C2(CCCC2)NC[C@H]1c1cc(F)cc(F)c1)Nc1ccc2c(c1)C[C@@]1(C2)C(=O)Nc2ncccc21 [MK3207]
- Ki [4]: 0.021 nM

SMILES: Cc1cc(C[C@@H](NC(=O)N2CCC(c3cc4ccccc4[nH]c3=O)CC2)C(=O)N2CCN(C3CCN(C)CC3)CC2)cc2cn[nH]c12 [ZAVEGEPANT]
- solubility [5]: > 300 mg/mL
- permeability [6]: impermeable
- EC50 [7]: 0.88 nM
- Activity (Rattus norvegicus [2]): Non-toxic
- bioavailability [8]: 1.4%
- IC50 (Cytochrome P450 3A4 [9]): 24000 nM
- Degradation % at 2191.5 h, 40 mg/mL [10]: 0.3%
- concentration [11]: 25 nM
- inhibition in vivo at 0.03 mg/kg (Callithrix jacchus [12]): 70%
- concentration at 5 min [13]: > 10 nM
- IC50 (Cytochrome P450 2D6): > 40000 nM
- Activity (Rattus norvegicus [3]): Non-toxic
- Kb [14]: 0.022 nM
- Activity (Rattus norvegicus [15]): Toxic
- Selectivity ratio (Homo sapiens [16]): > 10000
- IC50 (Cytochrome P450 2C9): > 40000 nM
- Activity [17]: inactive
- Ki [18]: 0.023 nM
- inhibition [19]: Dose-dependent effect
- Activity (Rattus norvegicus [20]): Toxic
- Activity (Rattus norvegicus [21]): Toxic
- inhibition at 30 µM (hERG [22]): 22%
- Kb [23]: 0.091 nM
- Activity (Rattus norvegicus [24]): Toxic
- bioavailability [25]: 13%
- inhibition at 10 µM (hERG [26]): 9.5%
- MTD at 240 h [27]: 30 mg/kg/day
- Cmax [28]: 120 nM
- IC50 (Cytochrome P450 3A4 [29]): > 40000 nM
- Activity (Rattus norvegicus [30]): Toxic
- Selectivity ratio (Homo sapiens [31]): > 10000
- Papp B→A [32]: 1.6 ×10⁻⁶ cm/s
- Selectivity ratio (Homo sapiens [33]): > 10000
- Activity (Rattus norvegicus [34]): Toxic
- bioavailability [35]: 0.3%
- Selectivity ratio (Homo sapiens [36]): > 10000
- IC50 (Cytochrome P450 2C19): > 40000 nM
- IC50 (Cytochrome P450 1A2): > 40000 nM
- Papp A→B [37]: 1.6 ×10⁻⁶ cm/s
- bioavailability [38]: 30%
- Activity (Rattus norvegicus [39]): Toxic
- fraction unbound [40]: 0.37
- Selectivity ratio (Homo sapiens [41]): > 10000
- inhibition in vivo at 0.03 mg/kg (Callithrix jacchus [42]): 48%
- Tmax [43]: 15 min
- inhibition in vivo at 0.03 mg/kg (Callithrix jacchus [44]): 80%
- bioavailability [45]: 82%
